Screens (PubChem BioAssay)
A selection: hits, their analogues and other compounds. The true share with any hit is near 6.8%.
PHOSPHO1 inh: PHOSPHO1 (human) inhibition. Q8TCT1. actives 1.1% (n = 290,000). inhibition, % at 13.3 µM. recombinant PHOSPHO1, absorbance phosphatase assay; in the data active = inhibition above about 60%
Target sequence (Q8TCT1 whole entry, looked up): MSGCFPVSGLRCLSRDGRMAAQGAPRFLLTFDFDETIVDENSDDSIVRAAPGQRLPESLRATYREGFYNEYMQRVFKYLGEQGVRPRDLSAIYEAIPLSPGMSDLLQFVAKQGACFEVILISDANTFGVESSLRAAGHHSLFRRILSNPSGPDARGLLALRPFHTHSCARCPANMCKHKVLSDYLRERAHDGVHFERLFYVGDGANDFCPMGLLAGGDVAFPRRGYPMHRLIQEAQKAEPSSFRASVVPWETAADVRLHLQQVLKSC
ALR inh: human ALR oxidase inhibition via reduced H2O2; P55789; purified ALR, DTT oxidation, H2O2 HRP-luminol luminescence; inhibition, % (concentration not given with the values); actives 3.8% (n = 290,000);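 active = mean replicate inhibition above about 79%, with every replicate also reaching it, limit read from the data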
Target sequence (P55789 whole entry, looked up): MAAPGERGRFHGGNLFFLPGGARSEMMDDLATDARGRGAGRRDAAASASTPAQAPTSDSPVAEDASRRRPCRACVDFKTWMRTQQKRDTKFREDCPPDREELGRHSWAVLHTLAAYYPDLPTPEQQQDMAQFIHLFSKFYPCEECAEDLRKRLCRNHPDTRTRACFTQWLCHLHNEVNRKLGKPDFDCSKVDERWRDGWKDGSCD
AI-2 QS modul: modulators of Vibrio harveyi AI-2 quorum sensing system. activity change, % at 7.5 µM. actives 0.4% (n = 300,000). Vibrio harveyi JMH597 AI-2 luminescence/OD600 ratio, 9 h; hits give low values; strain lacks LuxN and CqsS sensors; 0 = neutral-control median; in the data active = activity change below about -75%, passing the limit was not always enough;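 note: luminescence divided by OD600 gain over 9 h not by final OD600 alone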
HSF-1 act: increases HSF-1 driven luciferase reporter signal; NIH3T3-HGL HSF-1 luciferase reporter, MG132, 8 h; 100% = twice DMSO control signal; activation, % at 9 µM; actives 1.7% (n = 300,000);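 active = mean replicate activation of at least 50% with a set share of replicates each reaching 50%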;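 note: 0% = median of the neutral control wells and 100% = twice that signal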
HCV core dimer: blocks dimerization of HCV core protein; TR-FRET GST/Flag-core106 dimerization, 1536-well; inhibition, % at 5 µM; AID 1899; actives 0.33% (n = 300,000);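 active = inhibition above the mean of all tested compounds plus 3 SD, set per screening campaign, cut at about 45% in these data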
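System: GST-tagged and Flag-tagged HCV core protein residues 1-106 / Input: core106 proteins, GST 13.5 nM and Flag 17 nM / Buffer or medium: KF-containing HEPES buffer, pH 7.45, DTT, CHAPS, BSA / Probe or stimulus: Eu-anti-GST and XL665-anti-Flag labelled anti-tag antibodies / Schedule: 4 h, 22.5 °C incubation / Technique: TR-FRET 671 and 617 nm emission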
HSF1 inhib: HSF1 inhibition | NIH3T3-HGL HSE-luciferase, MG132-induced, luminescence 8 h; hits give low values | activity change, negative = inhibition, % at 7.5 µM (by protocol) | actives 0.77% (n = 300,000);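 active = more than half of replicate wells show activity change below -50%, luminescence cut by over half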;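 note: luciferase reports HSF-1 transcriptional activity via heat shock element; 0% = median of DMSO wells and -100% = zero luminescence signal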
Active calls of the source: *; nt = no result given.

SMILES	PHOSPHO1 inh	ALR inh	AI-2 QS modul	HSF-1 act	HCV core dimer	HSF1 inhib
CCCN(CCC)CCCNC(=O)C1CCC(CNS(=O)(=O)c2cccc3nsnc23)CC1 (stereo not drawn)	36.8	-2.4	19.1	9.5	-8.3	-4.5
CCCn1nnnc1NCc1ccc(N(CC)CC)cc1	nt	98.4*	20.5	-5.8	3.3	-3.6
COc1ccc(C(=O)Nc2nc3cc4c(cc3s2)OCCO4)c(OC)c1	10.6	9.7	16.6	-67.5	12.3	-61.2*
O=C1c2ccccc2C(=O)N1CCSc1n[nH]c(=S)s1	98.8*	nt	18.7	6.0	-6.5	3.3
CC1=NN(C(N)=S)C(=O)C1N=Nc1c(Br)cc(Br)cc1Br (stereo not drawn)	44.4	97.6*	49.3	-0.6	11.0	1.9
O=C(NC1CCCCCCC1)C1CCCN(S(=O)(=O)c2cnc[nH]2)C1 (stereo not drawn)	-11.0	95.3*	25.3	2.9	-3.5	-1.9
Cc1cccc(NC(=S)N/N=C/c2ccc([N+](=O)[O-])s2)c1	52.4	-29.1	-212.1*	-32.7	10.9	-30.6
CC1CCc2c(sc3nc(CN4CCOCC4)nc(Sc4ccccc4)c23)C1 (stereo not drawn)	2.9	98.4*	1.5	32.4	-5.0	11.0
O=C(NC(=S)N(CCO)Cc1ccccc1)c1cc(Br)ccc1Cl	-26.9	-0.4	14.7	5.0	-2.9	3.0
c1cncc(-c2nc3ccccc3s2)c1	-35.7	-9.9	16.8	32.6	-2.5	20.2
Cc1ccc(C(=O)CN(CCCC(N)=O)S(=O)(=O)c2ccc([N+](=O)[O-])cc2)cc1	nt	-14.1	nt	nt	0.9	nt
COC(=O)/C=c1/s/c(=C(\C#N)C(=O)NCc2ccco2)n(-c2ccc(C)cc2)c1=O	27.3	-1.1	30.4	-8.8	56.9*	3.1
Cc1cnc(NC(=O)CSC(=S)N2CCOCC2)s1	7.6	97.1*	14.0	-5.2	2.7	-0.8
Cc1cccc(OCC(=O)Nc2cccc(C(=O)Nc3ccccc3C(=O)O)c2)c1	-14.4	27.9	9.9	17.5	6.4	20.4
CC(C)(C)c1ccc(C(=O)Nc2nnc(SCC(=O)NCC3CCCO3)s2)cc1 (stereo not drawn)	17.8	4.1	9.6	-28.1	12.6	-18.8
Cc1cc(NC(=O)C2CCCN(S(=O)(=O)c3cnc[nH]3)C2)ccc1Br (stereo not drawn)	-8.8	92.9*	24.0	2.4	7.4	-1.7
Cc1ccc(C2NNC(=O)C2NC(=O)c2ccccc2)cc1 (stereo not drawn)	44.7	16.5	-1.3	64.8*	-3.1	35.3
Cc1cc(OCC(=O)Nc2ccc(N3CCN(C(=O)c4ccco4)CC3)cc2)cc(C)c1Cl	72.9*	-9.4	22.8	6.5	7.0	-4.7
Nc1ccc(Oc2cccc(Oc3ccc(N)cc3)c2)cc1	-8.2	99.8*	16.6	-5.9	-6.5	-0.7
CCOC(=O)N1CCC(NC(=O)CSCc2nc(-c3ccc(OCC)cc3)oc2C)CC1	49.0	99.2*	23.9	34.1	-4.1	19.9
Cc1ccc(O)c(NC(=S)NC(=O)/C=C/c2ccco2)c1	-20.2	30.1	24.0	-32.1	-0.8	-12.4
COc1ccccc1-c1nnc(SCC(=O)Nc2ccc(S(N)(=O)=O)cc2)n1N	-25.6	-4.8	22.2	-5.7	-0.2	-5.9
Cc1ccccc1NC(=O)Cn1nc(C)c2ccccc2c1=O	29.1	2.4	-1.2	-8.5	10.1	-5.2
CCC(=O)Nc1ccc(C(=O)OCc2ccccc2Cl)cc1	28.0	-1.1	2.7	115.8*	-2.9	61.1
O=C(NC(=S)Nc1ccc(CN2CCCCC2)cc1)c1cccc(OCc2ccccc2)c1	7.7	0.1	10.0	16.1	-1.9	10.3
SMILES	PHOSPHO1 inh	ALR inh	AI-2 QS modul	HSF-1 act	HCV core dimer	HSF1 inhib
O=C(NCc1n[nH]c(=S)n1-c1cccc(Cl)c1)c1ccc(S(=O)(=O)N2CCCC2)cc1	-30.6	93.7*	1.4	4.6	-0.2	-9.4
Cc1sc2nc(CSc3nc4ccccc4c(=O)n3CCCN3CCOCC3)[nH]c(=O)c2c1C	5.7	nt	10.3	60.9*	16.3	40.9
CC(C)(C)C(=O)N1CCN(CCN2C(=O)c3cccc4cccc(c34)C2=O)CC1	nt	-5.8	16.4	-61.1	-5.6	-52.6*
Cc1ccc(Nc2nc3c(s2)CCC3)c(C)c1	-8.1	nt	29.4	-8.0	-0.8	-5.5
O=C(O)Cc1sc(-c2ccccc2)nc1-c1ccccc1	7.1	3.3	-0.2	-5.0	0.2	-5.3
Cc1ccccc1OCc1ccc(C(=O)N2CCOCC2)o1	10.8	1.6	14.0	10.7	8.9	2.0
